For seven compounds, Ki, EC50 and Activity results are on record in ChEMBL document CHEMBL1154638, “14beta-Arylpropiolylamino-17-cyclopropylmethyl-7,8-dihydronormorphinones and related opioids. Further examples of pseudoirreversible mu opioid receptor antagonists” (J Med Chem, 2009).

The source made the active and inactive calls. The rule behind the calls is not given here.

Test [1] deals with Mu-type opioid receptor (Homo sapiens, UniProt P35372). Briefly: Displacement of [3H]DAMGO from human recombinant mu opioid receptor expressed in CHO cells by liquid scintillation counting. The test is classed as cell-based. A digest of the protocol: (§1)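 Competitive displacement binding uses membranes from CHO cells expressing recombinant human opioid receptors. Radioligands are [3H]DAMGO for mu and [3H]DPDPE for delta. Ki is reported in nM as the mean of two experiments, each run in triplicate.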
(Displacement assays read how much labelled ligand stays bound in the presence of the test substance.)

Test [2] addresses T1, Delta-type opioid receptor (Homo sapiens, UniProt P41143). Briefly: Displacement of [3H]DPDPE from human recombinant delta opioid receptor expressed in CHO cells by liquid scintillation counting. The test is classed as cell-based. A digest of the protocol: as §1
The target in test [3] is T2, Kappa-type opioid receptor (Homo sapiens, UniProt P41145). Briefly: Displacement of [3H]U69593 from human recombinant kappa opioid receptor expressed in CHO cells by liquid scintillation counting. The format is cell-based.
The target of test [4] is T2, Kappa-type opioid receptor. Briefly: Agonist activity at human kappa opioid receptor expressed in CHO cells assessed as [35S]GTPgammaS binding. The format is functional, cell-based. A digest of the protocol: (§2)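 Membranes from CHO cells transfected with individual recombinant human opioid receptors (mu, delta or kappa). Ligand-stimulated [35S]GTPγS binding is measured at each receptor type, for agonist stimulation and for antagonism. At kappa, agonist efficacy is expressed as % stimulation relative to U69593, alongside EC50.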
(GTPγS resists hydrolysis and so accumulates on activated G proteins.)

Test [5] concerns the target T1, Delta-type opioid receptor. Briefly: Agonist activity at human delta opioid receptor expressed in CHO cells assessed as [35S]GTPgammaS binding. The test is classed as functional, cell-based. A digest of the protocol:
as §2

The target in test [6] is T1, Delta-type opioid receptor. Briefly: Agonist activity at human delta opioid receptor expressed in CHO cells assessed as [35S]GTPgammaS binding relative to DPDPE. The test is classed as functional, cell-based. A digest of the protocol: as §2
Test [7] concerns the target T2, Kappa-type opioid receptor. Briefly: Agonist activity at human kappa opioid receptor expressed in CHO cells assessed as [35S]GTPgammaS binding relative to U69593. The format is functional, cell-based. A digest of the protocol: as §2
The test system of test [8] is Mus musculus. Briefly: Antinociceptive activity in Swiss mouse assessed as tail withdrawal response at 3.2 mg/kg, ip by warm-water tail-withdrawal assay. The arrangement: dose 3.2 mg/kg. The format is functional, organism-based. A digest of the protocol: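 Mouse warm-water (50 °C) tail-withdrawal assay. Compound was given across a dose range, and antinociception was expressed as a percentage of the maximum possible effect.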

The subject of test [9] is Mus musculus. Briefly: Antinociceptive activity in Swiss mouse assessed as inhibition of acetic acid-induced writhing at 0.32 mg/kg, ip by writhing assay. The arrangement: dose 0.32 mg/kg. The test is classed as functional, organism-based.
The test system of test [10] is Mus musculus. Briefly: Antinociceptive activity in Swiss mouse assessed as inhibition of acetic acid-induced writhing at 0.32 mg/kg, ip by writhing assay in presence of mu opioid receptor antagonist M-CAM. The format is functional, organism-based. The arrangement: dose 0.32 mg/kg. A general note: In writhing tests, fewer writhes than in controls are read as antinociception.

The subject of test [11] is Mus musculus. Briefly: Antinociceptive activity in Swiss mouse assessed as inhibition of acetic acid-induced writhing at 0.32 mg/kg, ip by writhing assay in presence of delta opioid receptor antagonist naltrindole. The test is classed as functional, organism-based. Also on record: dose 0.32 mg/kg.
The test system of test [12] is Mus musculus. Briefly: Antinociceptive activity in Swiss mouse assessed as inhibition of acetic acid-induced writhing at 0.32 mg/kg, ip by writhing assay in presence of kappa opioid receptor antagonist norBNI. The test is classed as functional, organism-based. The arrangement: dose 0.32 mg/kg.
Test [13] has as its system Mus musculus. Briefly: Antinociceptive activity in Swiss mouse assessed as tail withdrawal response at 100 mg/kg, ip after […] by warm-water tail-withdrawal assay. The format is functional. To be noted: route intraperitoneal.
In test [14] the test system is Mus musculus. Briefly: Antinociceptive activity in Swiss mouse assessed as tail withdrawal response at 100 mg/kg, ip after 30 mins by warm-water tail-withdrawal assay. The format is functional. To be noted: route intraperitoneal.
Test [15] in a line: Displacement of [3H]DPDPE from human recombinant delta opioid receptor expressed in CHO cells by liquid scintillation counting.
Test [16] concerns Mus musculus. Briefly: Antinociceptive activity in Swiss mouse assessed as tail withdrawal response at 100 mg/kg, ip after 3 days by warm-water tail-withdrawal assay. Particulars: route intraperitoneal. The test is classed as functional.
In test [17] the test system is Mus musculus. Briefly: Antinociceptive activity against acetic acid-induced writhing in Swiss mouse assessed as reversal of mu opioid receptor agonist morphine response at 3.2 mg/kg, ip by writhing assay. The test is classed as functional, organism-based. The arrangement: dose 3.2 mg/kg. A digest of the protocol: (§3)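 Mouse abdominal stretch assay. […] Stretches were counted, with saline as vehicle. Statistics used one-way ANOVA with Dunnett's post hoc test versus agonist alone and versus test ligand alone.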

The test system of test [18] is Mus musculus. The test is classed as functional, organism-based. Also on record: dose 3.2 mg/kg. To be noted: Swiss, 3.2 mg/kg.
In test [19] the test system is Mus musculus. Briefly: Antinociceptive activity against acetic acid-induced writhing in Swiss mouse assessed as reversal of […] response at 3.2 mg/kg, ip by writhing assay. The test is classed as functional, organism-based. Also on record: dose 3.2 mg/kg. A digest of the protocol: as §3
Test [20] concerns Mus musculus. Briefly: Antinociceptive activity against acetic acid-induced writhing in Swiss mouse assessed as reversal of mu opioid receptor agonist morphine response at 1 mg/kg, ip by writhing assay. The format is functional, organism-based. Also on record: dose 1 mg/kg.
In test [21] the test system is Mus musculus. The test is classed as functional, organism-based. Particulars: Swiss, 1 mg/kg. Also on record: dose 1 mg/kg.
The test system of test [22] is Mus musculus. Briefly: Antinociceptive activity against acetic acid-induced writhing in Swiss mouse assessed as reversal of […] response at 1 mg/kg, ip by writhing assay. The arrangement: dose 1 mg/kg. The format is functional, organism-based.

T1 sequence (P41143 whole entry): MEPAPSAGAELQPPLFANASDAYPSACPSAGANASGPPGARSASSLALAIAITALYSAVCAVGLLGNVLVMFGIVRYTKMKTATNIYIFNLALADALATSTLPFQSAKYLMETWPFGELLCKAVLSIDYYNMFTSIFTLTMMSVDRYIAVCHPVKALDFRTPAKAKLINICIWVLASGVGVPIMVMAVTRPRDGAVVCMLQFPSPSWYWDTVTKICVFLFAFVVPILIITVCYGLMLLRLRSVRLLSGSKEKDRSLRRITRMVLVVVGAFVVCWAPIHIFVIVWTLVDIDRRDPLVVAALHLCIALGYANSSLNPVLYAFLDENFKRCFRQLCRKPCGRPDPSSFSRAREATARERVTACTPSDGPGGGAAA
T2 sequence (P41145 whole entry): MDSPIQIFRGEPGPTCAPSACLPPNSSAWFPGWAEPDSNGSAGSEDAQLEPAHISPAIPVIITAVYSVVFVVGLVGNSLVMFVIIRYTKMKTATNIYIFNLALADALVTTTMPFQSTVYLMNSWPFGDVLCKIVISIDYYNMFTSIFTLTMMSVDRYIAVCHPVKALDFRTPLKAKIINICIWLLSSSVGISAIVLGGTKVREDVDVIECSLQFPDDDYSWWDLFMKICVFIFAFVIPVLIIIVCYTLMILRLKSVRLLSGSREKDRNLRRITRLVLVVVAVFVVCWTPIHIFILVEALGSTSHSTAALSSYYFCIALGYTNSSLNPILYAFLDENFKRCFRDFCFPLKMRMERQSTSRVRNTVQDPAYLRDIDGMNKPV
Sequence of Mu-type opioid receptor (P35372 whole entry): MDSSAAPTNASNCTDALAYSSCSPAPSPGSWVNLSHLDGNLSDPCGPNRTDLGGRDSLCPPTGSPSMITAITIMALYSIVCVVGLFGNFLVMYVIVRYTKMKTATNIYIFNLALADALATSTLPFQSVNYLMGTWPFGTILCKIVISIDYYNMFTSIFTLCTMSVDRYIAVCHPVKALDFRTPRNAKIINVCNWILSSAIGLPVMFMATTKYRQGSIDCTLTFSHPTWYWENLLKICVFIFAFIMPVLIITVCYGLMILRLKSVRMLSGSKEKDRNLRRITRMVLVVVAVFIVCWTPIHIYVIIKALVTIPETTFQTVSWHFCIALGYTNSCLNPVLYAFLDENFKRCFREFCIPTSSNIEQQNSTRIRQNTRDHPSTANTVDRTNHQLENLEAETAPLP

For the compound `O=C1CC[C@@]2(NCC#Cc3ccc(Cl)cc3)[C@H]3Cc4ccc(O)c5c4[C@@]2(CCN3CC2CC2)[C@H]1O5`, the Ki in [1] is 0.97 nM; in test [2] it was 3.26 nM; in test [3], 2.89 nM.
Take `COc1ccc2c3c1O[C@H]1C(=O)CC[C@@]4(NC(=O)C#Cc5ccccc5)[C@@H](C2)N(CC2CC2)CC[C@]314`: the Ki was 1.46 nM in test [1], 28.3 nM in test [2] and 7.86 nM in test [3]. In addition, the EC50 in [4] was found to be 3.18 nM; in test [5], 75.1 nM. Also, the figures for the Activity in [6] and in test [7] were 47% and 77%, respectively. Moreover, the outcome in test [8], in test [9], in test [11] and in test [12] was Active. Besides, the result in test [10] was inactive.
`O=C(C#Cc1ccccc1)N[C@@]12CCC(=O)[C@@H]3Oc4c(O)ccc5c4[C@@]31CCN(CC1CC1)[C@@H]2C5`: the Ki in test [1] came out at 1.31 nM; in test [2], 1.6 nM; in test [3], 1.12 nM. For the same compound, in test [4], the EC50 is 0.3 nM. Moreover, the values for the Activity in test [7] and in test [13] were 21% and 0%, respectively.
Regarding `COc1ccc2c3c1O[C@H]1C(=O)CC[C@@]4(NC(=O)C#Cc5ccc(Cl)cc5)[C@@H](C2)N(CC2CC2)CC[C@]314`, the Ki in [1] was found to be 7.43 nM; in test [2] it was 65.2 nM; in [3] it was 13.7 nM. In test [4], the EC50 came to 20 nM. Also, the values for the Activity in [7] and in test [14] were 25% and 0%, respectively.
For `COc1ccc2c3c1O[C@H]1C(=O)CC[C@@]4(NC/C=C/c5ccc(Cl)cc5)[C@@H](C2)N(CC2CC2)CC[C@]314`, the results for the Ki in [1], in [3] and in test [15] were 0.7 nM, 53.6 nM and 44.5 nM, respectively.
Consider `COc1ccc2c3c1O[C@H]1C(=O)CC[C@@]4(NCC#Cc5ccc(Cl)cc5)[C@@H](C2)N(CC2CC2)CC[C@]314`, for which the Ki amounted to 9.68 nM in test [1], 136 nM in test [2] and 74.4 nM in test [3].
As to `O=C(C#Cc1ccc(Cl)cc1)N[C@@]12CCC(=O)[C@@H]3Oc4c(O)ccc5c4[C@@]31CCN(CC1CC1)[C@@H]2C5`, the Ki in test [1] was 3.75 nM; in [2], 5.41 nM; in test [3] it was 2.73 nM. For the same compound, the Activity in test [16] turned out to be 20%; in test [14], 0%. Moreover, the outcome in test [17], in test [18], in test [19], in test [20], in test [21] and in test [22] was Active.

As a reminder, the Ki is a dissociation constant, usually derived from enzyme kinetics or from competition with a known ligand. In general, EC50 refers to the concentration at which the effect is half-maximal.
